Values belong to the molecule of their own block, whether it stands above or below them.
Columns and labels:
[1] = test system: RAS-deficient MEFs reconstituted with BRAF^V600E; assay: Immunoblot analysis of cell signaling in BRAF^V600E MEFs; assay type: cell-based, mouse; details: 1 hour treatment
How it was run: (§1)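 RAS-deficient MEFs reconstituted with KRAS^Q61R or BRAF^V600E were grown in DMEM with 10% FBS at 37°C, 5% CO₂. Cells were plated at about 70% confluency and treated 48 h later for 1 h. They were lysed in NP-40 buffer (pH 8.0) for 15 min at 4°C, equalised by Bradford, and immunoblotted for pERK and total ERK. Blots are representative of ≥2 independent experiments.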

[2] = test system: RAS-deficient MEFs reconstituted with KRAS^Q61R; assay: Immunoblot/immunoprecipitation analysis of cell signaling in KRAS^Q61R MEFs; assay type: cell-based, mouse
How it was run: as §1

[3] = test system: MCF10A cells stably expressing Halo-KRAS^G12V; assay: Immunoblot analysis of cell signaling in KRAS^G12V-MCF10A cells; assay type: cell-based; details: 1 hour treatment
[4] = target: KRAS^Q61R/CRAF^WT interaction (Homo sapiens, UniProt P01116+P04049, Q61R); assay: NanoBRET assay of Halo-KRAS^Q61R/Nano-CRAF^WT binding in live 293FT cells; assay type: cell-based
[5] = target: CRAF-RBD (Homo sapiens, UniProt P04049); assay: SPR binding to captured avi-CRAF-RBD; details: 100–1.56 μmol/L
How it was run: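 Avi-tagged CRAF-RBD (aa 52–131) was captured on a Neutravidin-coupled CM5 chip in a Biacore S200. A 2-fold series from 100 to 1.56 µmol/L was injected over 1,785 RU, and single 100 µmol/L doses over 3,000 RU. Reference-cell and buffer responses were subtracted, and DMSO mismatches were corrected with a standard curve.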

[6] = target: KRAS^G12D (Homo sapiens, UniProt P01116, G12D); assay: SPR binding to captured avi-KRAS^G12D-GppNHp; details: GppNHp-loaded KRAS^G12D; 100–1.56 μmol/L
How it was run: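 Avi-KRAS^G12D (aa 2–188) loaded with GppNHp was captured on a Neutravidin-coupled CM5 chip in a Biacore S200. Compounds were injected as a 2-fold series from 100 to 1.56 µmol/L over 2,300 RU, or singly at 100 µmol/L over 3,800 RU. Buffer was HEPES pH 7.5 with NaCl, Tween 20, MgCl₂ and 2.5% DMSO. Reference-cell and buffer responses were subtracted, with DMSO-mismatch correction.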

[7] = test system: KRAS^G12V or CRAF-RBD; assay: SPR analysis, result summarised over both targets; assay type: binding; details: single dose 100 μmol/L or dose-response 100–1.56 μmol/L

Molecule: COc1cc(/C=C(\C#N)C(N)=O)cc(CSc2nc3ccccc3s2)c1O [AG825]
pERK levels (ERK activation) [1]: pERK levels were reduced
BRAF/CRAF dimer formation (CRAF immunoprecipitation probed for BRAF) ([2]; 10 μmol/L for 1 hour): increase the detection of heterodimerized CRAF/BRAF complexes
pERK levels (ERK activation) ([2]; 1 hour treatment, immunoblot): increased RAS-dependent ERK activation
pERK levels (ERK activation) [3]: increased RAS-dependent ERK activation

IC50 [4]: 5 µM
Molecule: C[C@@H]1O[C@@H](O[C@H]2[C@H](O[C@H]3CO[C@@H](O[C@H]4CC[C@]5(C)[C@H]6CC[C@]78OC[C@@]9(CC[C@](C)(C=O)C[C@H]97)[C@H](O)C[C@@]8(C)[C@]6(C)CC[C@H]5C4(C)C)[C@H](O[C@@H]4O[C@H](CO)[C@@H](O)[C@H](O)[C@H]4O)[C@H]3O)O[C@H](CO)[C@@H](O)[C@@H]2O)[C@H](O)[C@H](O)[C@H]1O [Ardisiacrispin B]

IC50 [4]: 3.6 µM
SPR binding to CRAF-RBD [5]: non-selective and non-saturable binding
SPR binding to KRAS^G12D [6]: non-selective and non-saturable binding
Molecule: Clc1ccc(C(c2ccc(Cl)cc2)n2cc[n+](CC(OCc3ccc(Cl)cc3Cl)c3ccc(Cl)cc3Cl)c2)cc1 (centres unmarked) [Calmidazolium chloride]

IC50 [4]: 5.4 µM
Molecule: CCOc1nc2cccc(C(=O)OC(C)OC(=O)OC3CCCCC3)c2n1Cc1ccc(-c2ccccc2-c2nnn[nH]2)cc1 (centres unmarked) [Candesartan cilexetil]

Molecule: CN1C(=O)[C@]2(Cc3cn([C@]45C[C@@]67SS[C@@](CO)(C(=O)N6[C@H]4Nc4ccccc45)N(C)C7=O)c4ccccc34)SS[C@@]1(CO)C(=O)N2C [Chetomin]
IC50 [4]: 2.9 µM

Molecule: CC(C)=CCC[C@]1(C)C=Cc2c(O)c3c(c(CC=C(C)C)c2O1)O[C@]12C(=C[C@@H]4C[C@H]1C(C)(C)O[C@@]2(C/C=C(/C)C(=O)O)C4=O)C3=O [Gambogic acid]
IC50 [4]: 1.7 µM

Molecule: CN1C(=O)[C@]23CC4=CC=C[C@H](O)[C@H]4N2C(=O)[C@@]1(CO)SS3 [Gliotoxin]
IC50 [4]: 2.8 µM
pERK levels (ERK activation) ([2]; 1 hour treatment, immunoblot): inhibit RAS-dependent ERK activation
pERK levels (ERK activation) [3]: inhibit RAS-dependent ERK activation

Molecule: Cc1cc2c(C(C)C)c(O)c(O)c(C=O)c2c(O)c1-c1c(C)cc2c(C(C)C)c(O)c(O)c(C=O)c2c1O [Gossypol]
IC50 [4]: 5.2 µM

Molecule: CC(C)(C)CC(C)(C)NCC(O)COc1ccc(C(C)(C)c2ccc(OCC(O)CNC(C)(C)CC(C)(C)C)cc2)cc1.Cl (centres unmarked) [NSC145366]
pERK levels (ERK activation) [1]: suppressed pERK levels
pERK levels (ERK activation) ([2]; 1 hour treatment, immunoblot): inhibited ERK activation
pERK levels (ERK activation) [3]: inhibited ERK activation

Molecule: CC(C)=C[C@H]1C[C@H](C)[C@]2(CC[C@]3(C)C[C@H]4[C@H](C(=O)C[C@@]4(C)O)/C(C=O)=C\C[C@H]32)O1 [Ophiobolin A]
IC50 [4]: 1.08 µM
pERK levels (ERK activation) ([2]; 1 hour treatment, immunoblot): reduced pERK levels in a dose-dependent manner
phosphorylation of endogenous CRAF on S338 (pS338-CRAF) ([2]; 1 hour treatment, immunoblot): reduced the phosphorylation of CRAF on S338
pERK levels (ERK activation) [3]: dose-dependent decrease
pMEK levels (phosphorylation and activation of MEK) [3]: dose-dependent decrease
phosphorylation of endogenous CRAF on S338 (pS338-CRAF) [3]: reduced the phosphorylation of CRAF on S338
SPR binding to KRAS or the CRAF-RBD [7]: inability to detect binding

increase of the Halo-KRAS^Q61R/Nano-CRAF^WT interaction (BRET signal) ([4]; 0.5 and 1 μmol/L for 4 hours, normalized BRET signal): approximately 35%
Molecule: CN(C)CCOc1ccc(-c2nc(-c3ccncc3)c(-c3ccc4c(c3)CC/C4=N\O)[nH]2)cc1 [SB590885]

IC50 [4]: 6 µM
Molecule: CC(C)(C)c1ccc(C(O)CCCN2CCC(C(O)(c3ccccc3)c3ccccc3)CC2)cc1 (centres unmarked) [Terfenadine]

Molecule: C/C=C(/C)C(=O)O[C@H]1C(C)=C2[C@H]([C@@H]1OC(=O)CCCCCCC)[C@@](C)(OC(C)=O)C[C@H](OC(=O)CCC)[C@@]1(O)[C@H]2OC(=O)[C@@]1(C)O [Thapsigargin]
IC50 [4]: 14 µM

IC50 [4]: 14.3 µM
Molecule: CN1CCN(CCCN2c3ccccc3Sc3ccc(C(F)(F)F)cc32)CC1 [Trifluoperazine]

Molecule: COc1cc(CCN)c2c(c1OC)SSSSS2 [Varacin]
IC50 [4]: 9.5 µM

Molecule: Swinhopeptolide
SPR binding to CRAF-RBD [5]: slow on/off rates and possible non-specific binding
SPR binding to KRAS^G12D [6]: slow on/off rates and possible non-specific binding

Reference: article PMC8419108 (Molecular Cancer Therapeutics, 2021)
